# From PubChem BioAssay
# DENV2 CPE: DENV2-induced cell death inhibition; DENV2-infected cells, cytopathic effect rescue, plate reader; CPE inhibition, % at 9.99 µM; actives 1.7% (n = 350,000); in the data active means CPE inhibition above about 20%, passing the limit was not always enough; inconclusive means no clear call, values can overlap the other calls; tested in BHK-21 cells;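 further: 0% = median of neutral control wells and 100% = median of positive control wells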
# PglD DTNB: inhibitors of Campylobacter jejuni PglD acetyltransferase; purified PglD enzyme, DTNB colorimetric CoA detection; inhibition, % at 12.5 µM; actives 0.098% (n = 360,000); in the data active means inhibition above about 16%, passing the limit was not always enough; inconclusive means no clear call, values can overlap the other calls
# E-sel inducer: E-selectin induction on HUVECs; P16581; HUVEC E-selectin immunofluorescence imaging; normalized: neutral wells 0, TNF-alpha wells 100; activation, % at 7.58 µM; actives 0.37% (n = 260,000);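 active means mean E-selectin-positive cell signal at least 10% of the positive control, reached in at least 60% of replicates, without over 20% cell loss; inconclusive means no rule given, readout overlaps actives, possibly toxicity-flagged; inactive means the rest, including those meeting only one limit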
#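 System: HUVEC / Compound: single concentration / Signal: immunofluorescence imaging / Read-out: percent E-selectin-positive cells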
# SIRT5 block: blocks human SIRT5 desuccinylation of peptide; Q9NXA8; Purified SirT5, succinyl-peptide AMC, trypsin-coupled fluorescence; inhibition, % at 15 µM; actives 1.1% (n = 330,000); AID 652115; in the data active means inhibition above about 15%; inconclusive means no clear call, values can overlap the other calls
# Target sequence (Q9NXA8 whole entry, looked up): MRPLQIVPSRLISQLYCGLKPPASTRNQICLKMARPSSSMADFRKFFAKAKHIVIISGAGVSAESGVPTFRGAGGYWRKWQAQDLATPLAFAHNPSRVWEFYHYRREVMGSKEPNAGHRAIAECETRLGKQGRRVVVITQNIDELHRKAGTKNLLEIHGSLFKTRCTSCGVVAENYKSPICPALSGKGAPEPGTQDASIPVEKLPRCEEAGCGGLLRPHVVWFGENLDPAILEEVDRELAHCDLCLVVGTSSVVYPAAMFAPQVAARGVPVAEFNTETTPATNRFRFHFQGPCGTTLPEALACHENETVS
# ERAP1 HTS inh: inhibitors of human ERAP1 aminopeptidase; recombinant ERAP1, Leu-AMC fluorescence, 60 min; inhibition, % at 10.7 µM; actives 0.15% (n = 340,000);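 active means mean replicate inhibition of at least 30%, or all replicates individually reaching that 30% level; inactive means mean below 30% and not every replicate reaching it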;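 further: 0% = neutral control wells and 100% = L-leucinethiol positive control wells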
# An asterisk follows results filed as active; ? = inconclusive; . = no result given; ! = not active in a repeat. In the library only some 2.5% were active in any assay of this set; here they are far more common.
SMILES,DENV2 CPE,PglD DTNB,E-sel inducer,SIRT5 block,ERAP1 HTS inh
COC(=O)/C=C/c1cnc[nH]1,50.9*,-5.2,0.7,.,0.4
C[C@H](CO)N1C[C@H](C)[C@H](CN(C)C(=O)Nc2ccc(C(F)(F)F)cc2)OCCCC[C@H](C)Oc2ccc(NS(C)(=O)=O)cc2C1=O,?,-2.3,0.0,3.2,-2.5
CCc1nn(CCCC(=O)N2CCN(c3ccc(OC)cc3)CC2)c(=O)c2cc3occc3n12,7.6,.,140.7*,3.0,-3.3
COc1ccc(NC(=O)CN2c3cccc4cccc(c34)S2(=O)=O)cc1,.,4.0,.,.,.
O=c1[nH][nH]c(-c2ccccc2)c1C=Nc1ccc(Cl)cc1,.,-1.9,.,.,.
O=C(C[C@@H]1C=C[C@H](NC(=O)C2CCC2)[C@H](CO)O1)Nc1nccs1,11.6,0.0,0.0,.,0.6
COc1cccc(NC(=O)CN(C)CC(=O)NCc2ccco2)c1,-0.7,-3.7,0.0,16.9*,0.9
CC(C)CC(NC(=O)OC(C)(C)C)c1cn([C@@H](CCCCNC(=O)OC(C)(C)C)C(=O)N2CCN(C(=O)OC(C)(C)C)CC2)nn1 (stereo partly drawn),.,1.6,0.4,.,.
COc1ccccc1CCNC(=O)C(=O)NCC1OCCN1S(=O)(=O)c1ccc(F)cc1 (stereo not drawn),2.2,-5.7,.,0.2,0.3
COc1ccc(CN(C)C[C@@H]2Oc3ccc(NS(=O)(=O)c4ccc(OC)cc4)cc3C(=O)N([C@@H](C)CO)C[C@@H]2C)cc1,-6.3,-1.5,-0.3,3.0,-0.8
C[C@H](NC(=O)c1[nH]cnc1C(=O)Nc1ccccc1)C(=O)OC(C)(C)C,-8.5,-1.6,0.1,.,.
O=C(NCCN1CCNCC1)c1ccccc1O,?,-6.9,.,-6.6,.
COC(=O)c1cn(-c2ccccc2)nc1-c1ccc(OC)c(OC)c1,2.9,.,.,-5.7,2.7
COc1cccc(OCc2cc(C(=O)NC3CCOCC3)no2)c1,12.9,-2.3,0.6,-1.3,-2.8
COC(=O)CNC(=O)C1Nc2ccccc2C2C=CCC12 (stereo not drawn),15.2,5.3,.,.,-1.7
CCSC1=C(C#N)C(c2ccc(C)s2)CC(=O)N1 (stereo not drawn),1.9,1.1,.,15.7*,4.9
CC(CCc1ccccc1)NC(=O)Cc1ccc([N+](=O)[O-])cc1 (stereo not drawn),7.7,2.9,-0.1,-7.4,-1.8
CC(=O)/C(C#N)=C1\NC(=O)C(Cc2cc(Cl)ccc2Cl)S1 (stereo not drawn),56.8*,3.4,0.3,1.9,.
O=C1C2(CCCC13COC(c1ccc(O)cc1)OC3)COC(c1ccc(O)cc1)OC2 (stereo not drawn),28.1*,.,.,-0.6,2.5
CC(=O)N1Cc2cc(C(=O)NCC(F)(F)F)nc(-c3cccc(-c4cc5ccccc5o4)c3)c2[C@H]1CCO,25.5*!,.,1.5,2.9,1.7
N#Cc1cccc(-c2ccc([C@@H]3[C@H](CO)N4CCCCN(C(=O)Nc5ccc(F)cc5)C[C@@H]34)cc2)c1,25.5*,1.4,-0.3,.,.
C/C=C(\C)C(=O)N1CC2(CC(c3cccc(NC(=O)COc4ccc(Cl)cc4)c3)=NO2)C[C@@H]1C(N)=O (stereo partly drawn),-4.8,2.4,-0.1,-3.5,12.3
C=C(C)C(=O)N1CC2(CC(c3cccc(NC(=O)COc4ccc(Cl)cc4)c3)=NO2)C[C@@H]1C(N)=O (stereo partly drawn),34.0*,-4.4,-0.3,-1.4,-5.8
O=C(c1ccc(F)cc1)N1CC(=O)N2[C@H](C1)[C@H](c1ccc(C#CCC3CCCC3)cc1)[C@@H]2CO,-3.5,.,0.4,19.4*,4.4
C/C=C/c1ccc2c(c1)O[C@H](CN(C)C(=O)CN1CCOCC1)[C@@H](C)CN([C@H](C)CO)S2(=O)=O,-4.9,-1.2,0.6,3.0,-0.9
SMILES,DENV2 CPE,PglD DTNB,E-sel inducer,SIRT5 block,ERAP1 HTS inh
CSc1ccc(/C=N/NC(=O)c2ccc3nc[nH]c3c2)cc1,-12.7,3.1,40.5*,.,-0.2
COc1cc(C(C)=O)ccc1OCc1cn(CC(=O)c2ccc(O)cc2)nn1,6.8,-0.9,-0.1,20.9*,-2.5
COc1ccc(/C=C/c2nnc(NC(=O)C(C)(C)C)s2)cc1,70.1*,.,.,-1.1,5.5
CN1CCS/C1=C/C=C1\SC(=S)N(CC(=O)O)C1=O,-5.5,0.6,0.0,8.8,8.1
COc1ccc(S(=O)(=O)Nc2ccc3c(c2)C(=O)N([C@H](C)CO)C[C@@H](C)[C@@H](CN(C)S(=O)(=O)c2ccccc2)OCCCC[C@@H](C)O3)cc1,-6.3,.,0.2,24.2*,1.7
COc1ccc(C2C3=C(CCCC3=O)N(CC(=O)O)C3=C2C(=O)CCC3)cc1Br,-4.2,0.7,-0.2,.,23.9
C[C@@H]1CN([C@@H](C)CO)C(=O)c2c(c3ccccc3n2C)-c2ccccc2CO[C@@H]1CN(C)Cc1ccc2c(c1)OCO2,-6.7,.,-0.6,20.2*,-2.6
C[C@@H]1CN([C@@H](C)CO)C(=O)c2cccc(NC(=O)CCCCCC(=O)Nc3ccccc3N)c2O[C@@H]1CN(C)Cc1ccc2c(c1)OCO2,49.5*,.,-4.8,-8.8,-0.1
CCC(=O)Nc1ccc2c(c1)C(=O)N(C)[C@H]1CC[C@H](CC(=O)NC3CCCC3)O[C@H]1CO2,-10.0,-3.5,-0.2,-12.0,0.5
COc1ccc(NC(=O)N(C)C[C@H]2Oc3c(NC(=O)CCCCCC(=O)Nc4ccccc4N)cccc3C(=O)N([C@@H](C)CO)C[C@H]2C)cc1,33.6*,.,0.0,.,-0.4
C[C@H](CO)N1C[C@H](C)[C@H](CN(C)Cc2ccc(C(=O)O)cc2)Oc2ccc(NS(=O)(=O)c3ccc(F)cc3)cc2CC1=O,3.2,2.3,1.2,2.5,1.6
CCCCCCCCN1C(=O)[C@H](CC(=O)NCCCC)C[C@@]2(C(=O)OCC)CCCC=C12,-2.0,.,.,.,2.3
CN(C[C@H]1N[C@@H](CO)[C@H]1c1ccc(-c2cccc(F)c2)cc1)C(=O)CC1CC1,20.2*,1.0,-0.3,-0.1,.
COCC(=O)N1CC2(C1)[C@H](c1ccc(-c3cccc(C)c3)cc1)[C@@H](CO)N2C(=O)C1CC1,-15.3,.,-0.2,-1.5,0.4
O=C(Nc1cccc(F)c1)NC1(C(=O)N2CCC(O)CC2)CCCCC1,-1.9,-0.9,-0.1,-2.3,-7.5
